Assay results published in ChEMBL document CHEMBL3856186, “Partial Activation and Inhibition of TRPV1 Channels by Evodiamine and Rutaecarpine, Two Major Components of the Fruits of Evodia rutaecarpa” (J Nat Prod, 2016).
Activity calls are given as the source filed them. The rule behind the calls is not given here.

Key:
Assay type in all cases: cell-based
[1] = molecular target: Transient receptor potential cation channel subfamily V member 1 (Rattus norvegicus) (UniProt O35433); experiment: Partial antagonist activity at rat TRPV1 expressed in HEK293 cells assessed as inhibition of proton-induced channel current at 1 or 50 uM and -60 mV holding potential pretreated for 60 secs prior to proton-challenge by whole-cell patch clamp method (reference value: 185.1 +/- 38.6 pA/pF)
In short: (§1)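 Proton-activated currents were recorded in rat TRPV1-expressing HEK293 cells held at −60 mV in whole-cell mode, with bath buffered to pH 6 with 10 mM MES, at ~25 °C. Peak current amplitude was the read-out.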

[2] = molecular target: Transient receptor potential cation channel subfamily V member 1 (Rattus norvegicus) (UniProt O35433); experiment: Agonist activity at rat TRPV1 channel expressed in HEK293 cells assessed as outward rectifying current at 50 uM and -60 mV holding potential by whole-cell patch-clamp method
In short: (§2)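 Rat TRPV1 cDNA and an EGFP reporter were cotransfected into HEK293 cells, with recording 1 day later. Whole-cell voltage clamp was run at room temperature (~25 °C) in standard bath (2 mM CaCl2, pH 7.4) with a KCl/MgATP/EGTA pipette solution. Steps from −100 to +100 mV (100 ms) gave I–V curves. Agonist was applied until desensitization, and peak current was scored. EC50 came from a sigmoidal fit.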

[3] = molecular target: Transient receptor potential cation channel subfamily V member 1 (Rattus norvegicus) (UniProt O35433); experiment: Agonist activity at rat TRPV1 channel expressed in HEK293 cells assessed as induction of maximum channel current at 50 uM at -60 mV holding potential by whole-cell patch-clamp method; in short: as §2
[4] = molecular target: Transient receptor potential cation channel subfamily V member 1 (Rattus norvegicus) (UniProt O35433); experiment: Partial antagonist activity at rat TRPV1 expressed in HEK293 cells assessed as inhibition of proton-induced channel current at 2 uM at -60 mV holding potential co-treated with proton by whole-cell patch clamp method; in short: as §1
[5] = molecular target: Transient receptor potential cation channel subfamily V member 1 (Rattus norvegicus, UniProt O35433); experiment: Agonist activity at rat TRPV1 channel expressed in HEK293 cells assessed as induction of channel current at -60 mV holding potential by whole-cell patch-clamp method; in short: as §2
[6] = molecular target: Transient receptor potential cation channel subfamily V member 1 (Rattus norvegicus) (UniProt O35433); experiment: Agonist activity at rat TRPV1 channel expressed in HEK293 cells assessed as reversal potential at 50 uM and -60 mV holding potential by whole-cell patch-clamp method; in short: as §2
[7] = molecular target: Transient receptor potential cation channel subfamily V member 1 (Rattus norvegicus) (UniProt O35433); experiment: Agonist activity at rat TRPV1 channel expressed in HEK293 cells assessed as induction of inward current at 50 uM and -60 mV holding potential by whole-cell patch-clamp method; in short: as §2

Chain of Transient receptor potential cation channel subfamily V member 1 (Rattus norvegicus) (O35433 whole entry): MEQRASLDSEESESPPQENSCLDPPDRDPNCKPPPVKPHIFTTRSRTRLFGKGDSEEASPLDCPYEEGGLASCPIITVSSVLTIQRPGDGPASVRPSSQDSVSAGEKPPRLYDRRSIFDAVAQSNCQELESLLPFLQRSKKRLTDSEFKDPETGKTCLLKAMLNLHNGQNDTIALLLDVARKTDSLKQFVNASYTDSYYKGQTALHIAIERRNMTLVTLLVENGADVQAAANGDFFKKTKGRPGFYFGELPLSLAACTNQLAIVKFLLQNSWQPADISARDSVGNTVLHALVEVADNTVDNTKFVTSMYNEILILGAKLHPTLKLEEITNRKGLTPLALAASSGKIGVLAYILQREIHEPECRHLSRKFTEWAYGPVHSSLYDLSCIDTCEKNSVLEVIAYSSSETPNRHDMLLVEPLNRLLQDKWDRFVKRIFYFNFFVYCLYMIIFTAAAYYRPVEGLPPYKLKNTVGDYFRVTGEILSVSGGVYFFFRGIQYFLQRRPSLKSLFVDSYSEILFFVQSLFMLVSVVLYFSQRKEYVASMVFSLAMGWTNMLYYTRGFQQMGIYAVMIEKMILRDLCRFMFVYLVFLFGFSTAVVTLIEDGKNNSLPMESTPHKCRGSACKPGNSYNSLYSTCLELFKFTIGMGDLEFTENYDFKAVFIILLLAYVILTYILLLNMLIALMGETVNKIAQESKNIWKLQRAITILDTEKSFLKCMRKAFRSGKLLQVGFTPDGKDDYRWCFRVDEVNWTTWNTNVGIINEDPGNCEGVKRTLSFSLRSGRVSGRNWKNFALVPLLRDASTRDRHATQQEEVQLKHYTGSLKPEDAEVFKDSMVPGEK
Chain of Transient receptor potential cation channel subfamily V member 1 (O35433 whole entry): as above

- Activity [1]: -157 pA/pF
- Activity [2]: Active
- Activity [3]: -55 pA/pF
- Activity [4]: -200 pA/pF
- EC50 [5]: 2060 nM
- Activity [6]: 0 mV
- Activity [7]: Active
SMILES: O=c1c2ccccc2nc2n1CCc1c-2[nH]c2ccccc12 [RUTAECARPINE]
